The source made the active and inactive calls. The rule behind the calls is not given here.
Columns and labels:
[1] = Inhibition of Metallo-beta-lactamase L1 (unknown origin) assessed as inhibition of nitrocefin hydrolysis at 100 uM by spectrophotometry
Summary of the method: (§1)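 Purified metallo-β-lactamases (subclass B1: IMP-1, CcrA, Bla2, NDM-1; B3: L1) were mixed with inhibitor dissolved in DMSO with no pre-incubation before the hydrolysis assay. Activity is reported as percent inhibition.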

[2] = Inhibition of Metallo-beta-lactamase Bla2 (unknown origin) assessed as inhibition of nitrocefin hydrolysis at 100 uM by spectrophotometry; summary of the method: as §1
[3] = Inhibition of Metallo-beta-lactamase IMP-1 (unknown origin) assessed as inhibition of nitrocefin hydrolysis at 100 uM by spectrophotometry; summary of the method: as §1
[4] = Activation of metallo-beta-lactamase NDM1 (unknown origin) assessed as hydrolysis of nitrocefin at 100 uM by spectrophotometry; summary of the method: as §1
[5] = Activation of metallo-beta-lactamase CcrA (unknown origin) assessed as hydrolysis of nitrocefin at 100 uM by spectrophotometry; summary of the method: as §1
[6] = Inhibition of Metallo-beta-lactamase Bla2 (unknown origin) assessed as inhibition of nitrocefin hydrolysis preincubated at 100 uM before substrate addition by spectrophotometry; conditions: TDE = time-dependent effect
[7] = Inhibition of Metallo-beta-lactamase NDM1 (unknown origin) assessed as inhibition of nitrocefin hydrolysis preincubated at 100 uM before substrate addition by spectrophotometry; conditions: TDE = time-dependent effect
[8] = Inhibition of Metallo-beta-lactamase CcrA (unknown origin) assessed as inhibition of nitrocefin hydrolysis preincubated at 100 uM before substrate addition by spectrophotometry; conditions: TDE = time-dependent effect
[9] = Inhibition of Metallo-beta-lactamase IMP-1 (unknown origin) assessed as inhibition of nitrocefin hydrolysis preincubated at 100 uM before substrate addition by spectrophotometry; conditions: TDE = time-dependent effect
[10] = Inhibition of Metallo-beta-lactamase Bla2 (unknown origin) assessed as inhibition of nitrocefin hydrolysis preincubated at 100 uM for 30 mins before substrate addition by spectrophotometry
Summary of the method: (§2)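 Each enzyme (IMP-1, CcrA, Bla2, NDM-1 of subclass B1; L1 of B3) was pre-incubated with inhibitor in DMSO for 30 min, then substrate hydrolysis was measured. Results are given as percent inhibition.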

[11] = Inhibition of Metallo-beta-lactamase NDM1 (unknown origin) assessed as inhibition of nitrocefin hydrolysis preincubated at 100 uM for 30 mins before substrate addition by spectrophotometry; summary of the method: as §2
[12] = Inhibition of Metallo-beta-lactamase CcrA (unknown origin) assessed as inhibition of nitrocefin hydrolysis preincubated at 100 uM for 30 mins before substrate addition by spectrophotometry; summary of the method: as §2
[13] = Inhibition of Metallo-beta-lactamase IMP-1 (unknown origin) assessed as inhibition of nitrocefin hydrolysis preincubated at 100 uM for 30 mins before substrate addition by spectrophotometry; summary of the method: as §2
[14] = Inhibition of metallo-beta-lactamase L1 (unknown origin) assessed as inhibition of nitrocefin hydrolysis preincubated at 100 before substrate addition by spectrophotometry; conditions: TDE = time-dependent effect
[15] = Inhibition of metallo-beta-lactamase L1 (unknown origin) assessed as inhibition of nitrocefin hydrolysis preincubated at 100 uM for 30 mins before substrate addition by spectrophotometry; summary of the method: as §2

CC(=O)OC1C2CCC(C(=O)O)N2P1(=O)O (stereo not given)
inhibition [1]: 37%
inhibition [2]: 22%
inhibition [3]: 48%
Activity [4]: Active
Activity [5]: Active
inhibition [6]: tde
inhibition [7]: tde
inhibition [8]: tde
inhibition [9]: tde
inhibition [10]: 94%
inhibition [11]: 53%
inhibition [12]: 69%
inhibition [13]: 70%
inhibition [14]: tde
inhibition [15]: 70%
